According to ChEMBL document CHEMBL2169846, “Design and synthesis of Pictet-Spengler condensation products that exhibit oncogenic-RAS synthetic lethality and induce non-apoptotic cell death” (Bioorg Med Chem Lett, 2012):
Calls of active or inactive are those of the source.

Assays:
[1] = target: E3 ubiquitin-protein ligase Mdm2 (Homo sapiens) (UniProt Q00987); experiment: Inhibition of wild type Mdm2 at 20 ug/mL after 2 hrs by cell-based luciferase assay
[2] = system: E3 ubiquitin-protein ligase Mdm2 (Homo sapiens), Q00987 [C464A]; experiment: Inhibition of Mdm2 C464A mutant at 20 ug/mL after 2 hrs by cell-based luciferase assay
[3] = system: HT-1080; experiment: Cytotoxicity against human HT1080 cells at 20 ug/mL after 48 hrs by alamar blue assay; format: functional, cell-based
Summary of the method: (§1)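 Each cell line exposed for 48 h to a 2-fold, 12-point dilution series beginning at 20 µg/mL. Viability by Alamar blue; LC50 derived from the curves.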

[4] = system: RKO; experiment: Cytotoxicity against human RKO cells at 20 ug/mL after 48 hrs by alamar blue assay; format: functional, cell-based; summary of the method: as §1
[5] = system: MCF7; experiment: Cytotoxicity against human MCF7 cells at 20 ug/mL after 48 hrs by alamar blue assay; format: functional, cell-based; summary of the method: as §1
[6] = system: U2OS; experiment: Cytotoxicity against human U2OS cells at 20 ug/mL after 48 hrs by alamar blue assay; format: functional, cell-based
[7] = system: HT1299; experiment: Cytotoxicity against human HT1299 cells at 20 ug/mL after 48 hrs by alamar blue assay; format: functional, cell-based; summary of the method: as §1
[8] = system: BJeH; experiment: Cytotoxicity against human BJeH cells expressing wild type RAS at 20 ug/mL after 48 hrs by alamar blue assay; format: functional, cell-based
[9] = system: BJeLR; experiment: Cytotoxicity against human BJeLR cells expressing RAS G12V mutant at 20 ug/mL after 48 hrs by alamar blue assay; format: functional, cell-based

Sequence of E3 ubiquitin-protein ligase Mdm2 (Homo sapiens) (Q00987 whole entry, looked up): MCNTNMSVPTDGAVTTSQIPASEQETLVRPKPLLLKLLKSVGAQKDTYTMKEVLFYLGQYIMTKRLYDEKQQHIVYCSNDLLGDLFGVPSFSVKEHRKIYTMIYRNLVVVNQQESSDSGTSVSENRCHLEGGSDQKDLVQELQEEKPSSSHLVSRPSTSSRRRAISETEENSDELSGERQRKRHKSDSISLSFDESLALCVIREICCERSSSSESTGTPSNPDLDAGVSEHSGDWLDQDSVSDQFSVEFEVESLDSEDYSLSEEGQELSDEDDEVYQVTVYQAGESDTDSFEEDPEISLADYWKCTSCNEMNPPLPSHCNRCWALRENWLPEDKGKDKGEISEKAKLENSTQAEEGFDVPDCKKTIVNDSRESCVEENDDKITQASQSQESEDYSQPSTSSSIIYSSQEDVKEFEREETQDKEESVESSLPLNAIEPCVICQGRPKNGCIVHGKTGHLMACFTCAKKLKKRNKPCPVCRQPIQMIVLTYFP
Sequence of E3 ubiquitin-protein ligase Mdm2 (Homo sapiens), Q00987 [C464A] (Q00987 whole entry C464A): as the sequence (Q00987 whole entry, looked up) above, with C464A counted along it

CCOC(=O)C1c2[nH]c3ccccc3c2CCN1Cc1ccccc1 (stereo not given)
inactive: inhibition [1] | inhibition [2] | Activity [3] | Activity [4] | Activity [5] | Activity [6] | Activity [7] | Activity [8] | Activity [9]

CCCN1C(=O)C(CCC2NCCc3c2[nH]c2ccccc32)C(=O)N(CCC)C1=O (stereo not given)
inactive: inhibition [1] | inhibition [2] | Activity [3] | Activity [4] | Activity [5] | Activity [6] | Activity [7] | Activity [8] | Activity [9]

CN1C(=O)C(CCC2NCCc3c2[nH]c2ccccc32)C(=O)N(C)C1=O (stereo not given)
inactive: inhibition [1] | inhibition [2] | Activity [3] | Activity [4] | Activity [5] | Activity [6] | Activity [7] | Activity [8] | Activity [9]

CCOC(=O)C1c2[nH]c3ccccc3c2CCN1C(=O)OC (stereo not given)
inactive: inhibition [1] | inhibition [2] | Activity [3] | Activity [4] | Activity [5] | Activity [6] | Activity [7] | Activity [8] | Activity [9]

CCOC(=O)C1c2c(c3ccccc3n2C)CCN1C(=O)OC(C)(C)C (stereo not given)
inactive: inhibition [1] | inhibition [2] | Activity [3] | Activity [4] | Activity [5] | Activity [6] | Activity [7] | Activity [8] | Activity [9]

CN1C(=O)C(Cc2nccc3c2[nH]c2ccccc23)C(=O)N(C)C1=O
inactive: inhibition [1] | inhibition [2] | Activity [3] | Activity [4] | Activity [5] | Activity [6] | Activity [7] | Activity [8] | Activity [9]

CN1C(=O)C(Cc2nccc3c4ccccc4n(C(=O)OC(C)(C)C)c23)C(=O)N(C)C1=O
inactive: inhibition [1] | inhibition [2] | Activity [3] | Activity [4] | Activity [5] | Activity [6] | Activity [7] | Activity [8] | Activity [9]

CN1C(=O)C(c2nccc3c2[nH]c2ccccc23)C(=O)N(C)C1=O
inactive: inhibition [1] | inhibition [2] | Activity [3] | Activity [4] | Activity [5] | Activity [6] | Activity [7] | Activity [8] | Activity [9]

CCCN1C(=O)C(CC(C)C2NCCc3c2[nH]c2ccccc32)C(=O)N(CCC)C1=O (stereo not given)
inactive: inhibition [1] | inhibition [2] | Activity [3] | Activity [4] | Activity [5] | Activity [6] | Activity [7] | Activity [8] | Activity [9]

CCOC(=O)C1c2c(c3ccccc3n2C(=O)OC(C)(C)C)CCN1C(=O)OC (stereo not given)
inactive: inhibition [1] | inhibition [2] | Activity [3] | Activity [4] | Activity [5] | Activity [6] | Activity [7] | Activity [8] | Activity [9]
